ChEMBL document CHEMBL3045252, “Stereoselective syntheses of all stereoisomers of lariciresinol and their plant growth inhibitory activities” (J Agric Food Chem, 2011)

Tests used:
Lactuca sativa [1] = assay: Plant growth regulatory activity in lettuce Lactuca sativa (lettuce) assessed as inhibition of root growth at 1 mM at 20 degC measured after 3 days; assay type: functional; details: 72 h, read-out: GI
Summary of the method: (§1)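 Paper was treated with acetone solution and dried, then 3 mL water added to a final 1 × 10^-3 M. Sealed dishes kept dark at 20 °C. Root and shoot lengths expressed as growth relative to the negative control. Mean ± SEM. One-way ANOVA with Tukey post-test.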

Lolium multiflorum [2] = assay: Plant growth regulatory activity in Lolium multiflorum (Italian ryegrass) assessed as inhibition of root growth at 1x10'-3 M at 20 degC measured after 5 days; assay type: functional; details: 120 h, read-out: GI
Summary of the method: (§2)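 Paper was pre-wetted with 500 μL acetone solution (6.0 × 10^-3 to 6.0 × 10^-8 M) and dried, then 3 mL water added to a final 1.0 × 10^-3 to 1.0 × 10^-8 M. Sealed dishes kept dark at 20 °C. Root and shoot lengths read against a negative control. Mean ± SEM; three experiments below 10^-3 M. One-way ANOVA with Tukey post-test.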

Lactuca sativa [3] = assay: Plant growth regulatory activity in lettuce Lactuca sativa (lettuce) assessed as inhibition of shoot length at 1 mM at 20 degC measured after 3 days; assay type: functional; details: 72 h, read-out: GI; summary of the method: as §1
Lolium multiflorum [4] = assay: Plant growth regulatory activity in Lolium multiflorum (Italian ryegrass ) assessed as inhibition of shoot length at 1x10'-3 M at 20 degC measured after 5 days; assay type: functional; details: 120 h, read-out: GI; summary of the method: as §2
Lolium multiflorum [5] = assay: Plant growth regulatory activity in Lolium multiflorum (Italian ryegrass) assessed as stimulation of root growth up to 10'--4 to 10^-7 M at 20 degC measured after 5 days; assay type: functional; summary of the method: as §2
Lolium multiflorum [6] = assay: Inhibition of germination in Lolium multiflorum (Italian ryegrass) seed assessed as growth rate of germinated grass root; assay type: functional
Lolium multiflorum [7] = assay: Inhibition of seed germination in Lolium multiflorum (Italian ryegrass) seed assessed as seed germination rate (reference value: 90.3 +/- 1.40%); assay type: functional
Lolium multiflorum [8] = assay: Toxicity in italian ryegrass Lolium multiflorum (Italian ryegrass) assessed as adverse effect up to 10^-7 M; assay type: organism-based; details: in vivo
Lolium multiflorum [9] = assay: Plant growth regulatory activity in Lolium multiflorum (Italian ryegrass) assessed as inhibition of shoot length at 1 mM at 20 degC measured after 5 days; assay type: functional; details: 120 h, read-out: GI; summary of the method: as §2

Row | Structure (SMILES) | inhibition of growth at 1000 µM (Lactuca sativa [1]) | inhibition of growth at 1000 µM (Lolium multiflorum [2]) | inhibition of growth at 1000 µM (Lactuca sativa [3]) | inhibition of growth at 1000 µM (Lolium multiflorum [4]) | Activity (Lolium multiflorum [5]) | inhibition (INH) (Lolium multiflorum [6]) | inhibition (INH) (Lolium multiflorum [7]) | Activity (Lolium multiflorum [8]) | inhibition of growth at 1000 µM (Lolium multiflorum [9])
1 | COc1cc(C[C@@H]2CO[C@H](c3ccc(O)c(OC)c3)[C@@H]2CO)ccc1O | -20.7% | -30% | -1.6% | < 23% | – | – | – | – | –
2 | COc1cc(C[C@H]2CO[C@H](c3ccc(O)c(OC)c3)[C@@H]2CO)ccc1O | -20.7% | -48.2% | -1.6% | – | 20% | -35.4% | 72.5% | – | –
3 | COc1cc(C[C@@H]2CO[C@@H](c3ccc(O)c(OC)c3)[C@H]2CO)ccc1O | – | – | -32.3% | – | – | – | – | – | –
4 | COc1cc(C[C@H]2CO[C@@H](c3ccc(O)c(OC)c3)[C@@H]2CO)ccc1O | -20.7% | – | -1.6% | – | – | – | – | Non-toxic | –
5 | COc1cc(C[C@@H]2CO[C@H](c3ccc(O)c(OC)c3)[C@H]2CO)ccc1O | -20.7% | – | -1.6% | – | – | – | – | Non-toxic | –
6 | COc1cc(C[C@H]2CO[C@@H](c3ccc(O)c(OC)c3)[C@H]2CO)ccc1O | -20.7% | -30% | -1.6% | < 23% | – | – | – | – | –
7 | COc1cc(C[C@@H]2CO[C@@H](c3ccc(O)c(OC)c3)[C@@H]2CO)ccc1O [(-)-Lariciresinol] | -8.2% | -44.3% | -13.3% | – | – | -57.2% | 80% | – | -17.1%
8 | COc1cc(C[C@H]2CO[C@H](c3ccc(O)c(OC)c3)[C@H]2CO)ccc1O [LARICIRESINOL] | -14.4% | -29.3% | -22% | – | – | -40.7% | 72.5% | – | –
